Reference: ChEMBL document CHEMBL1133173, “Isoxazolines as potent antagonists of the integrin alpha(v)beta(3)” (J Med Chem, 2000)

The molecules below were run against Integrin alpha-V/beta-3 (Homo sapiens, UniProt P05106+P06756) (assay: Inhibition of vitronectin receptor (alpha V beta 3), expressed on human 293 cells, binding to immobilized fibrinogen).
Format: cell-based, HEK293
Outline: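 Human 293 cells stably transfected with human β3 plus a lacZ reporter (293β3z clone). Cells at 10⁶ viable cells/mL in MCDB131/20 mM HEPES pH 7.0 with 0.2% DMSO are preincubated with compound for 15 min at 37 °C. They are then added at 10⁵ cells/well to glycine-purified human fibrinogen-coated, BSA-blocked wells for 1 h at 37 °C, 5% CO₂. Adherent cells are lysed and β-galactosidase is read by chemiluminescence against a purified enzyme standard curve. Nonspecific binding is defined with 1 μM of a reference antagonist.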

Integrin alpha-V/beta-3, sequence (P05106 27-788 limits assumed): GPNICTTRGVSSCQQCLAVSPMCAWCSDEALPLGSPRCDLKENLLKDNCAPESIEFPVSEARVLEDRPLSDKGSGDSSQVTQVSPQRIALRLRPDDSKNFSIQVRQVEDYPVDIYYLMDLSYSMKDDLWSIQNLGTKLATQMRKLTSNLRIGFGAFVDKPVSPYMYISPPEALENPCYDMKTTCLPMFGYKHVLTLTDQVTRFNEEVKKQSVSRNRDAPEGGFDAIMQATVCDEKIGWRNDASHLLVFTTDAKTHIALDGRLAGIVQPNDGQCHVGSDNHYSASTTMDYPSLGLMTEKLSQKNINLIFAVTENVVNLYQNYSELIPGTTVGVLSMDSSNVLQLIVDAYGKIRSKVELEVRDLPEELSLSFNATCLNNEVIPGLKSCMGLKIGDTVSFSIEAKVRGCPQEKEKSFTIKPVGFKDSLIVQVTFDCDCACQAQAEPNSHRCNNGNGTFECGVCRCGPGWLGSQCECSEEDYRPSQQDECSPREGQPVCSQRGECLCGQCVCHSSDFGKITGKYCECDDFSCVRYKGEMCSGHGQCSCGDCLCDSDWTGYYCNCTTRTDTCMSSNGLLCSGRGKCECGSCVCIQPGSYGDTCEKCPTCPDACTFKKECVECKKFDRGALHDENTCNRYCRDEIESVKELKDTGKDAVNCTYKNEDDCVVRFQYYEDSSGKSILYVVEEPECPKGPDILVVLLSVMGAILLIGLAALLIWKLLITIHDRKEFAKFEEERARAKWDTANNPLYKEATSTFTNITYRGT
Integrin alpha-V/beta-3, sequence (P06756 31-889 limits assumed): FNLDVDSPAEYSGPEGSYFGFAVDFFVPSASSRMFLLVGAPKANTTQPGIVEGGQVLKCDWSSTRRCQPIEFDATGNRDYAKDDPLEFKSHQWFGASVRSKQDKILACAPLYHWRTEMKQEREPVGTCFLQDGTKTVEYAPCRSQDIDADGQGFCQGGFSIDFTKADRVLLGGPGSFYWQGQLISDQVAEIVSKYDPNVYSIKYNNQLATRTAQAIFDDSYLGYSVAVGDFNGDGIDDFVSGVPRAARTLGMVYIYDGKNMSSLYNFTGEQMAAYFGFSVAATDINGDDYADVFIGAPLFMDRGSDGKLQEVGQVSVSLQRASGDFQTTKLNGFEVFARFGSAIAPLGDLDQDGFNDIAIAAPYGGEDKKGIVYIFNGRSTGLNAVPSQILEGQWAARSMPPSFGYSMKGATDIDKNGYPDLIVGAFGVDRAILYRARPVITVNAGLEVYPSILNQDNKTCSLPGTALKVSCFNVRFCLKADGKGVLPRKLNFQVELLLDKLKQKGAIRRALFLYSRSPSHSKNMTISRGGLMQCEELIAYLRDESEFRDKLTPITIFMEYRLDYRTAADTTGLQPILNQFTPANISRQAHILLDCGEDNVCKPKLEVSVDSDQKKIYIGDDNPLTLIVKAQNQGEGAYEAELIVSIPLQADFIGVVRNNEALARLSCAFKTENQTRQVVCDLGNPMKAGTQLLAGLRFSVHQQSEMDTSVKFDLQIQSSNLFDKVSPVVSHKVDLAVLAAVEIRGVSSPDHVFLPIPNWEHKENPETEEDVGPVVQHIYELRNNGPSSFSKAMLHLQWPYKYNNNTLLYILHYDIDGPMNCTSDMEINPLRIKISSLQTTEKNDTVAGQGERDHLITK
Integrin alpha-V/beta-3, sequence (P06756 891-1048 limits assumed): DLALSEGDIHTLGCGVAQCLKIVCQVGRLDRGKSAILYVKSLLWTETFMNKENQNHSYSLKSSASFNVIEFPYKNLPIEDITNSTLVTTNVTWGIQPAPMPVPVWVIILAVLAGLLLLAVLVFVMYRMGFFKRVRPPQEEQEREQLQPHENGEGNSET

IC50 [nM]	Compound
> 1000	Cc1cc(C)c(S(=O)(=O)N[C@@H](CNC(=O)C2=NOC(CCCCNC(N)=O)C2)C(=O)O)c(C)c1 (stereo not given in full)
106	Cc1cc(C)c(S(=O)(=O)N[C@@H](CNC(=O)C2=NOC(CCNc3ncc[nH]3)C2)C(=O)O)c(C)c1 (stereo not given in full)
54	Cc1cc(C)c(S(=O)(=O)N[C@@H](CNC(=O)C2=NOC(CCCCNc3ccccn3)C2)C(=O)O)c(C)c1 (stereo not given in full)
> 1000	N[C@@H](CNC(=O)C1=NOC(CCCCNc2ncc[nH]2)C1)C(=O)O (stereo not given in full)
130	CN([C@@H](CNC(=O)C1=NOC(CCCCNc2ccccn2)C1)C(=O)O)S(=O)(=O)c1ccc(-c2ccccc2)cc1 (stereo not given in full)
15	Cc1cc(C)c(S(=O)(=O)N[C@@H](CNC(=O)C2=NOC(CCCCNc3ncc[nH]3)C2)C(=O)O)c(C)c1 (stereo not given in full)
169	Cc1cc(C)c(S(=O)(=O)N[C@@H](CNC(=O)C2=NOC(CCCCN=C(N)N)C2)C(=O)O)c(C)c1 (stereo not given in full)
240	O=C(NC[C@H](NS(=O)(=O)c1ccc(-c2ccccc2)cc1)C(=O)O)C1=NOC(CCCCNc2ncc[nH]2)C1 (stereo not given in full)
> 1000	Cc1cc(C)c(S(=O)(=O)N[C@@H](CNC(=O)C2=NOC(CCCCNc3nccc4ccccc34)C2)C(=O)O)c(C)c1 (stereo not given in full)
34	Cc1cc(C)c(S(=O)(=O)N[C@@H](CNC(=O)C2=NOC(CCNC(=O)Nc3ncc[nH]3)C2)C(=O)O)c(C)c1 (stereo not given in full)
62	Cc1cc(C)c(S(=O)(=O)N[C@@H](CNC(=O)C2=NOC(CCCCNC3=NCCN3)C2)C(=O)O)c(C)c1 (stereo not given in full)
170	CC(C)c1ccc(S(=O)(=O)N[C@@H](CNC(=O)C2=NOC(CCCCNc3ccccn3)C2)C(=O)O)cc1 (stereo not given in full)
46	Cc1cc(C)c(S(=O)(=O)N[C@@H](CNC(=O)C2=NOC(CCCc3c[nH]c(N)n3)C2)C(=O)O)c(C)c1 (stereo not given in full)
26	Cc1cc(C)c(S(=O)(=O)N[C@@H](CNC(=O)C2=NOC(CCCc3cccc(N)n3)C2)C(=O)O)c(C)c1 (stereo not given in full)
51	O=C(NC[C@H](NS(=O)(=O)c1cccc2ccccc12)C(=O)O)C1=NOC(CCCCNc2ncc[nH]2)C1 (stereo not given in full)
44	Cc1cc(-c2ccccc2)cc(C)c1S(=O)(=O)N[C@@H](CNC(=O)C1=NOC(CCCCNc2ccccn2)C1)C(=O)O (stereo not given in full)
81	O=C(NC[C@H](NS(=O)(=O)c1ccccc1)C(=O)O)C1=NOC(CCCCNc2ccccn2)C1 (stereo not given in full)
8.8	Cc1cc(-c2ccccc2)cc(C)c1S(=O)(=O)N[C@@H](CNC(=O)C1=NOC(CCCCNc2ncc[nH]2)C1)C(=O)O (stereo not given in full)
> 1000	Cc1cc(C)c(S(=O)(=O)N[C@@H](CNC(=O)C2=NOC(CCCCNc3cc4ccccc4cn3)C2)C(=O)O)c(C)c1 (stereo not given in full)
10.6	O=C(NC[C@H](NS(=O)(=O)c1ccccc1)C(=O)O)C1=NOC(CCCCNc2ncc[nH]2)C1 (stereo in doubt; 3cc)
18	O=C(NC[C@H](NS(=O)(=O)c1c(Cl)cccc1Cl)C(=O)O)C1=NOC(CCCCNc2ncc[nH]2)C1 (stereo not given in full)
66	O=C(NC[C@H](NS(=O)(=O)c1ccccc1)C(=O)O)C1=NOC(CCCCNc2ncc[nH]2)C1 (stereo in doubt; 3q)
31	Cc1cc(C)c(S(=O)(=O)N[C@@H](CNC(=O)C2=NOC(CCCC(=O)Nc3ncc[nH]3)C2)C(=O)O)c(C)c1 (stereo not given in full)
> 100000	N=C(N)c1ccc(C2=NO[C@@H](CC(=O)NCCC(=O)O)C2)cc1
73	Cc1noc(C)c1S(=O)(=O)N[C@@H](CNC(=O)C1=NOC(CCCCNc2ncc[nH]2)C1)C(=O)O (stereo not given in full)
7.1	Cc1cccc(Cl)c1S(=O)(=O)N[C@@H](CNC(=O)C1=NOC(CCCCNc2ncc[nH]2)C1)C(=O)O (stereo not given in full)
2800	Cc1cc(C)c(S(=O)(=O)N[C@H](CNC(=O)C2=NOC(CCCCNc3ncc[nH]3)C2)C(=O)O)c(C)c1 (stereo not given in full)
4.6	O=C(NC[C@H](NS(=O)(=O)c1c(Cl)cc(-c2ccccc2)cc1Cl)C(=O)O)C1=NOC(CCCCNc2ncc[nH]2)C1 (stereo not given in full)
160	O=C(NC[C@H](NS(=O)(=O)c1cccc2ccccc12)C(=O)O)C1=NOC(CCCCNc2ccccn2)C1 (stereo not given in full)
> 1000	Cc1cc(C)c(S(=O)(=O)N[C@@H](CNC(=O)C2=NOC(CCCCNS(N)(=O)=O)C2)C(=O)O)c(C)c1 (stereo not given in full)
